L major viab: reduces viability of Leishmania major promastigotes | 9% of 200,000 active | resazurin fluorescence viability | inhibition, % at 10 µM;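 also: promastigotes grown with compound for 44 hours at 28 °C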
WT yeast gro inh: growth inhibition of WT yeast, mitochondrial fusion screen | mitochondrial fusion phenotypic screen, WT strain | inhibition, % at 10 µM | 2.1% of 190,000 active | AID 1362; in the data active = inhibition above about 58%; tested in S. cerevisiae
G6PDH CS: inhibits Leuconostoc G6PDH, flagging false hits in G6PDH-based assays; Purified L. mesenteroides G6PDH, diaphorase/resazurin coupled fluorescence, 45 min; inhibition, % at 5 µM; 0.12% of 200,000 active
Diaph act CS: counter-screen for diaphorase-based assays: diaphorase activators and chemical reducers. Diaphorase/resazurin coupled assay, resorufin fluorescence, 16 min; stronger effect = higher value; 1 = vehicle wells, 0 = NADH-free wells. activation factor at 20 µM. 0.005% of 190,000 active;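 active = diaphorase activity raised at least twofold by the compound at 20 µM; inactive = activation factor below 2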
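Assay system: Purified diaphorase enzyme from Clostridium kluyveri | Amount: Enzyme 0.07 U/mL final | Dosing: Compound 20 µM once, DMSO 1% | Timing: 16 min reaction at room temperature | Detection: Fluorescence, excitation 544 nm and emission 590 nm | Evaluation: Higher resorufin formation from activation or reduction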
Diaph inh CS: diaphorase inhibition or chemical oxidation counter-screen; diaphorase resazurin-to-resorufin fluorescence, NADH, 16 min; bacterial (C. kluyveri) enzyme, not human; inhibition, % at 20 µM; 0.69% of 190,000 active; AID 1217;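 active = primary screen inhibition at 20 µM above a set limit, cut at about 50% in these data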
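controls = No-NADH positive control and DMSO neutral control | system = Clostridium kluyveri diaphorase enzyme | timing = reaction incubation of 16 min at room temperature | signal = resorufin fluorescence 544/590 nm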
Hits are given with their value; 0 = inactive; - = no result given. An excerpt weighted towards active compounds, which were near 11% of everything screened. Rule as the data show it, unless noted: active = inhibition above about 50%; inactive = the rest.

SMILES	L major viab	WT yeast gro inh	G6PDH CS	Diaph act CS	Diaph inh CS
Cc1oc2c(CN3CCOCC3)c(O)ccc2c(=O)c1-c1ccc(Br)cc1	99	0	0	0	0
CCOC(=O)C1CCCN(C(=O)CN2C(=O)c3ccccc3C2=O)C1 (stereo not drawn)	0	0	0	0	0
Cc1[nH]c2ccccc2c1/C=N/Nc1nc(Nc2ccc(F)cc2)nc(N2CCOCC2)n1	99	0	0	0	0
O=S(=O)(Nc1nc2ccccc2nc1NCc1ccco1)c1ccc(Cl)cc1	0	58	0	0	0
Cc1ccc(NS(=O)(=O)c2cc(OCC(N)=O)c(C)cc2Cl)cc1	78.5	0	0	0	0
CCc1ccc(C2=NN(c3ccc(S(N)(=O)=O)cc3)C(c3ccc(F)cc3)C2)cc1 (stereo not drawn)	78.1	94.0	0	0	0
Cc1ccc(NC(=O)C2OCCc3ccccc32)cc1Cl (stereo not drawn)	0	0	0	0	0
COCc1cc(CN2CCCC2)c(O)c2ncccc12	100.5	0	0	0	0
COc1ccc(N2CCN(c3nc(NCCO)nc(N4CCOCC4)n3)CC2)cc1	0	0	0	0	0
Cc1cc(NC(=O)CC#N)n(-c2ccccc2)n1	0	0	0	0	0
O=C(CCl)Nc1cn(-c2ccccc2)nc1-c1ccc(F)cc1	84	0	0	0	0
COc1cccc(-c2nc(OC(C)C)c3ccccc3n2)c1	0	61	0	0	0
CCOC(=O)c1c(NC(C)=O)sc2c(OCC(O)CNC(C)(C)C)c(Br)ccc12 (stereo not drawn)	101	0	0	-	-
Cn1cc(CN2CCCC(C(=O)c3cccs3)C2)c(-c2cccc(Cl)c2)n1 (stereo not drawn)	62.5	0	0	0	0
O=C(NCC1COc2ccccc2O1)c1ccc(NC(=O)C(c2ccccc2)c2ccccc2)cc1 (stereo not drawn)	91.9	0	0	0	0
Cn1c(C(=O)NCCc2c[nH]c3ccccc23)cc2sccc21	0	0	0	0	0
O=C(Nc1ccc(N2CCOCC2)cc1)c1ccc([N+](=O)[O-])cc1	0	0	0	0	0
Cc1ccc(CSCC(=O)Nc2c(C)n(C)n(-c3ccccc3)c2=O)cc1	61	0	0	0	0
COc1ccc(Nc2nc(N)nc(CN3CCC(Cc4ccccc4)CC3)n2)cc1	86.7	0	0	0	0
CC(=O)N1CCN(c2nc(CC(C)C)c3c(c2C#N)CCC3)CC1	0	0	0	0	0
COc1ccc(NC(=S)N(CCCN2CCOCC2)C(C)c2cc3cccc(OC)c3o2)cc1 (stereo not drawn)	0	0	0	0	0
Cc1c(C=O)c2ccccn2c1C(=O)c1ccccc1	0	0	0	0	0
Cc1ccc(S(=O)(=O)NNC(=O)c2sc(=S)n(C)c2C)cc1	0	0	0	0	0
CN(C)N1C(N)=C(C#N)C(c2cccc3ccccc23)C2=C1CC(c1ccccc1)CC2=O (stereo not drawn)	96	0	0	0	0
COc1ccc(S(=O)(=O)N2CCCN(Cc3cccc(F)c3)CC2)cc1	89.7	0	0	0	0
SMILES	L major viab	WT yeast gro inh	G6PDH CS	Diaph act CS	Diaph inh CS
O=C(Cn1nnc(-c2cccs2)n1)Nc1ccccc1C(F)(F)F	0	0	0	0	0
COc1ccccc1CNc1nc2nc(C)c(C)c(=O)n2[nH]1	0	78.7	0	0	0
CCN1/C(=C/c2sc(-c3ccccc3C)c[n+]2C)Sc2ccccc21	100	77	0	0	0
COc1ccc([N+](=O)[O-])cc1N(CC(O)CN1CCCCC1)S(=O)(=O)c1ccccc1 (stereo not drawn)	82	0	0	0	0
CCC(NC(=O)c1ccc([N+](=O)[O-])cc1[N+](=O)[O-])c1ccccc1 (stereo not drawn)	91.8	0	0	0	0
COc1cccc(N2CCN(c3c(C#N)c(C(F)(F)F)nn3C)CC2)c1	80	0	0	0	0
O=C1NCCCC2c3cc(O)c4ccccc4c3OC12N1CCCCC1 (stereo not drawn)	100	0	56	0	0
CCCn1nc(C(=O)OCC(=O)Nc2cccc(OC)c2)c2ccccc2c1=O	0	0	0	0	0
c1ccc(CCCNCC2COc3ccccc3O2)cc1 (stereo not drawn)	91	0	0	0	0
Cc1ccc(S(=O)(=O)Nc2nc3ccccc3nc2NCc2ccco2)cc1	0	0	0	0	0
Cc1ccc2c(CSc3nncn3C)cc(=O)oc2c1C	0	0	0	0	0
Cc1cc(-c2csc3nc[nH]c(=S)c23)cc(C)c1C	0	0	0	0	56
CCOCC(=O)Nc1nc(-c2ccccc2)c(CC)s1	0	0	0	0	0
CCn1c(SCC(=O)N2CCN(C(=O)c3ccco3)CC2)nnc1C(C)C	0	0	0	0	0
Cc1cccc(-c2cc3nc4c(c(NCc5ccco5)n3n2)CCCC4)c1	67	0	0	0	0
Cc1ccc(C(=O)/C=C/c2ccc3c(c2)OCO3)o1	0	0	0	0	0
O=C(CCc1ccccc1)N/N=C/c1cc(Br)ccc1O	98	0	0	0	0
CCC(=O)N(C)CCc1cc2c(c(OC)c1/C=N/NC(=O)c1ccc(Br)cc1)OCO2	0	0	0	0	0
Nc1c(S(=O)(=O)c2cc(Cl)ccc2Cl)c2nc3ccccc3nc2n1CCN1CCOCC1	80	0	0	0	0
Cc1ccc(C(=O)Nc2c(C)n(C)n(-c3ccccc3)c2=O)cc1	0	0	0	0	0
Cc1ccc(CNC(=O)CSc2nc3ccsc3c(=O)n2Cc2ccccn2)cc1	0	0	0	0	0
COc1ccc2c(c1OC)C(=O)OC2C1c2c(cc3c(c2OC)OCO3)CCN1C (stereo not drawn)	0	0	0	0	0
Cc1cccc(C)c1OCCCCCNCCO	89	0	0	0	0
O=C(CCCc1ccccc1)Nc1cccnc1	0	0	0	0	0
O=C(N/N=C/c1ccc(-c2cccc(C(F)(F)F)c2)o1)c1ccccc1Br	0	0	0	0	0
CCC1Oc2ccccc2N(CC(=O)Nc2ccc(OC)cc2OC)C1=O (stereo not drawn)	0	0	0	0	0
CC1(C)CC(=O)c2c(O)cc(OCc3ccc(Br)cc3)cc2O1	68.5	0	0	0	0
Cc1cc(/N=C/C=C2\N(C)c3ccccc3C2(C)C)n(CCC#N)n1	101	0	0	0	0
O=C1Nc2cc(S(=O)(=O)N3CCCC3)ccc2N2CCCC12 (stereo not drawn)	0	0	0	0	0
COc1ccc(C(=O)N/N=C/c2cc3ccccc3[nH]c2=S)cc1	0	0	0	0	54.8

Screening data (PubChem)
